# From PubChem BioAssay
# PG9 binder: binds the HIV-1 gp120 antibody PG9 | TR-FRET gp120-PG9 antibody binding | inhibition, % at 6.7 µM | hit rate 0.43% among 360,000 | AID 624416; in the data active = inhibition above about 8.5%
# NR2E3 ag-1: human photoreceptor-specific nuclear receptor agonism. CHO-S Gal4-NCOR/VP16-NR2E3 two-hybrid, luciferase. Q9Y5X4. inhibition of corepressor binding, % at 3.98 µM. hit rate 0.35% among 360,000;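 active = inhibition above the mean of all tested compounds plus 3 SD, cut at about 70% in these data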;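 note: 0% = DMSO with NR2E3 transfected cells and 100% = cells lacking NR2E3 construct; higher means lower luciferase signal from less NR2E3 corepressor binding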
# Target sequence (Q9Y5X4 whole entry, looked up, the tested form may be a part): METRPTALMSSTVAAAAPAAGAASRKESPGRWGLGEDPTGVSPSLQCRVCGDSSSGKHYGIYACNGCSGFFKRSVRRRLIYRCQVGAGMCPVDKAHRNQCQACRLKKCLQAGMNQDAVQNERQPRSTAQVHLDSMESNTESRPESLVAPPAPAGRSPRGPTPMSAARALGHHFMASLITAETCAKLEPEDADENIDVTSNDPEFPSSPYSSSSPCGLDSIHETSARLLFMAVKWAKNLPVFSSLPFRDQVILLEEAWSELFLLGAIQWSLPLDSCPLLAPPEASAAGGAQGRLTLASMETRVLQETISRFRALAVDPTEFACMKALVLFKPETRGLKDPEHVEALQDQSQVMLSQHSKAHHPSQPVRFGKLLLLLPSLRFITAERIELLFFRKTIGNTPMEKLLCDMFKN
# Rev-erbA mod: Rev-erb alpha (human) modulation. Rev-erbα–FITC-DNA binding, fluorescence polarization, 90 min. activity, % at 10 µM. hit rate 0.79% among 370,000. AID 1259318;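 active = activity above about 14%, limit read from the data; passing the limit was not always enough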;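 note: 0% = DMSO wells with 35 nM protein and 100% = DMSO wells with 750 nM protein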
# NR2E3 ag-2: NR2E3 (human) agonism; Q9Y5X4; GST-NR2E3/biotin-RetCOR TR-FRET, 1536-well; inhibition of corepressor binding, % at 4.78 µM; hit rate 0.12% among 320,000; AID 2300;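 active = percent inhibition above the cutoff of mean plus 3 SD of all tested compounds, set per screening campaign, cut at about 20% in these data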;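 note: 0% = DMSO wells and 100% = biotin wells as full block of FRET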
#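 Material: NR2E3–RetCOR corepressor complex | Quantity: 1.35 nM GST-tagged NR2E3 final | Schedule: 5 h at 4 °C | Replication: Singlicate compound wells | Reagent: RetCOR corepressor, biotinylated, 7 nM | Controls: Biotin wells as high control, 0.6% DMSO wells as low control | Signal: TR-FRET, Eu(K)-anti-GST donor, streptavidin-D2 acceptor, ex 340, em 617/671 nm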
# NR1D1 mod conf: Rev-erb alpha (human) modulation, hit confirmation. activation, % at 25 µM. hit rate 61% among 3,000. Rev-erb alpha FITC-DNA binding, fluorescence polarization, 90 min. shares compounds with Rev-erbA mod;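 active = activation at or above a set limit, or at least 3 SD above the negative control mean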;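 note: 0% = 35 nM protein with DMSO and 100% = 750 nM protein high control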
# RORg DNA counter: affects RORgamma DNA binding in a Rev-erb alpha counter-screen; shares compounds with Rev-erbA mod; purified RORgamma protein-FITC-DNA binding, fluorescence polarization; IC50, µM; hit rate 8% among 910;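 active = Compounds whose fitted half-maximal concentration for disrupting protein-DNA binding is below 10 micromolar; the record names Rev-erb in its text, so the target is in doubt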
# Numbers without * were called inactive; i = inactive; nt = no result shown. Sampled rows, rich in hits. Any-hit rate of the full collection: about 1.5%.
SMILES,PG9 binder,NR2E3 ag-1,Rev-erbA mod,NR2E3 ag-2,NR1D1 mod conf,others
C[C@H]1[C@@H](NCc2ccccc2)CC[C@@]23CCCN2C(=O)CCC[C@@H]13,nt,nt,1,nt,nt,
CCOC(=O)COc1ccc(C(C)c2ccc(NC(=O)OC(C)(C)C)cc2)cc1 (stereo not given),nt,nt,-1,nt,nt,
Cc1ccc(C(=O)NN2C(=O)/C(=C/c3cn(C)c4ccccc34)SC2=S)cc1,-2,-7,9,2,nt,
O=C(NCc1cccnc1)c1ccc(-c2ccc(Cl)cc2)o1,-2,6,0,3,nt,
COC(=O)NNC(=O)COc1ccc2ccccc2c1Br,1,-29,-2,-1,nt,
Clc1ccc(Sc2cnc3ccccc3n2)cc1,6,-14,32*,6,30*,
Cc1ccc(-c2nn3c(C)nnc3s2)cc1NC(=O)c1ccc(-c2ccc(Cl)cc2Cl)o1,1,-18,124*,-3,186*,RORg DNA counter=i
CC(C)(C)c1ccc(-c2nnc3sc(COc4ccccc4)nn23)cc1,nt,nt,-4,nt,nt,
Cc1cc(NC(=O)c2ccc(S(=O)(=O)N3CCOCC3)cc2)nc2c1c(=O)oc1ccccc12,-2,nt,36*,2,16,
C[C@H]1[C@H](NC(=O)c2ccc(Cl)c(Cl)c2)CC[C@@]23CCCN2C(=O)CCC[C@@H]13,nt,nt,-4,nt,nt,
COc1ccc(-n2c(SCC(=O)Nc3ccc(Oc4ccccc4)cc3)nnc2-c2cccnc2)cc1,nt,nt,3,nt,nt,
COc1ccc(-c2cc(C(F)(F)F)c(C#N)c(SCC(=O)Nc3ccccc3C#N)n2)cc1,nt,nt,nt,0,nt,
COc1ccc(NC(=O)CSc2nc3ccccc3cc2Cc2ccccc2)cc1,4,-1,27*,8,22*,
CC1=NN(c2ccccc2)C(=O)/C1=C\C=C1\N(C)c2ccccc2C1(C)C,-3,-14,49*,-2,54*,RORg DNA counter=>40
CC1=Nc2ccccc2/C1=C/c1sc(=S)n(-c2cccc(C(=O)O)c2)c1O,0,-8,48*,nt,52*,RORg DNA counter=>40
O=C(Nc1nnc(SCc2c(Cl)cccc2Cl)s1)c1ccc2ncsc2c1,nt,nt,nt,-2,nt,
COc1ccc(C)cc1NC(=O)c1cnc2scc(C)n2c1=O,1,-27,27*,nt,8,
Cc1cc(C(=O)CSc2nnc(N)s2)c(C)n1Cc1cccs1,0,-99,6,-3,nt,
CCOC(=O)c1cnc2cc(-c3ccc(Cl)cc3)nn2c1N,1,-30,20*,5,0,
CC(=O)c1sc(NC(=O)c2oc3ccc(F)cc3c2C)nc1C,0,-79,54*,nt,46*,RORg DNA counter=>40
CCc1cc2cc3c(cc2nc1SCC(=O)Nc1nccs1)OCO3,14*,-19,225*,2,123*,RORg DNA counter=>40
COc1ccc(-n2c(SCC(=O)N3CCCCC3C)nnc2-c2ccncc2)cc1 (stereo not given),nt,nt,2,nt,nt,
COC(=O)c1c(NC(=O)c2ccccc2N(C)S(=O)(=O)c2ccccc2)sc2c1CCCC2,1,-13,4,nt,nt,
CCCOc1ccc(C2C(C(=O)c3cc4ccccc4o3)=C(O)C(=O)N2c2cc(C)on2)cc1 (stereo not given),6,-20,-6,15,nt,
COc1ccc(C(=O)Nc2ccc3c(c2)C(=O)N(C)[C@H]2CC[C@H](CC(=O)NCC4CC4)O[C@@H]2CO3)cc1,nt,nt,30*,nt,18*,
SMILES,PG9 binder,NR2E3 ag-1,Rev-erbA mod,NR2E3 ag-2,NR1D1 mod conf,others
CCOC(=O)[C@@]12CN(C(=O)OC(C)(C)C)CC=C1N(Cc1ccc(OC)cc1)C(=O)[C@H]2CC(=O)NCc1cccs1,nt,nt,4,nt,nt,
N#Cc1nnn2c1nc(N)c1c(Cl)cccc12,-1,-29,37*,nt,15*,
CCOC(=O)C1CCCN(S(=O)(=O)c2ccc(C)cc2)C1 (stereo not given),-2,14,5,-3,nt,
CCCCCCCCNC(=O)C1CSCCS(=O)(=O)N1Cc1ccccc1 (stereo not given),nt,nt,1,nt,nt,
CCc1ccc2n(-c3ccc(OC)cc3)c([S-])c(C(=O)Nc3cc(C)cc(C)c3)[n+]2c1,2,-15,90*,2,113*,RORg DNA counter=i
NS(=O)(=O)c1ccc(CCNc2ncnc3sccc23)cc1,0,12,0,3,nt,
CCCCCCNC(=O)C(C#N)c1nc2ccccc2nc1N1CCCC1 (stereo not given),-3,0,-2,2,nt,
Cc1ccc(NC(=O)CSc2nc3ccccc3nc2N2CCOCC2)c(C)c1,4,-29,38*,1,40*,RORg DNA counter=>40
Cc1cc(C)c(C#N)c(N)n1,0,22,-4,2,nt,
COC1=C[C@H](C(=O)NCc2ccccc2)[C@H](C)[C@@H](c2ccccc2)CC1=O,nt,nt,-3,nt,nt,
Cc1ccnc(N2CCC(C(=O)Nc3ccc(Oc4ccccc4)cc3)CC2)n1,1,11,24*,0,-2,
COc1ccccc1Cn1c(C)nc2ccccc21,-2,-13,0,3,nt,
Cc1ccc2cc(CN(C)S(C)(=O)=O)c(=O)[nH]c2c1,1,-7,-6,-8,nt,
CC(=O)OCC(=O)[C@@]1(O)CCC2C3CCC4=CC(=O)C=CC4(C)C3[C@@H](O)C[C@@]21C (stereo not given in full),nt,nt,-9,nt,nt,
COc1ccccc1NC(=O)CSc1ncnc2c1oc1ccccc12,3,7,1,-2,nt,
CCc1cc2c3c(c(=O)oc2cc1OC)CCCC3,2,-48,-3,1,nt,
Cc1nonc1NC(=O)CSc1nc2cc(Cl)ccc2c2c1CCCC2,nt,9,173*,1,132*,
O=[N+]([O-])c1cc([N+](=O)[O-])c(Oc2cccnc2Br)cc1NN1CCCCC1,0,-1,16*,0,-1,
CN1C(=O)c2cc(NC(=O)Nc3ccccc3)ccc2OC[C@H]2O[C@@H](CC(=O)NC3CCC3)CC[C@@H]21,nt,nt,49*,nt,29*,RORg DNA counter=>40
CCCOc1ccc(/C(CC)=N/NC(=O)C2(C)CC2(Br)Br)cc1 (stereo not given),-1,-35,34*,1,47*,RORg DNA counter=>40
O=C1/C(=C\c2c(NCCOCCO)nc3ccccn3c2=O)SC(=S)N1Cc1ccco1,-2,-11,33*,0,11,
Cc1ccc(OCc2cc(C(=O)N(C)Cc3cnn(C)c3)no2)cc1C,0,-50,-4,nt,nt,
CC(=O)c1cc2c(cc1N/C(=N/S(=O)(=O)c1ccc(C)cc1)c1ccccc1)OCO2,0,8,22,3,nt,
CC(=O)[C@@]1(O)Cc2c(O)c3c(c(O)c2[C@H](O[C@H]2C[C@H](N)[C@H](O)[C@H](C)O2)C1)C(=O)c1ccccc1C3=O,-6,14,24*,nt,11*,
COc1ccc(CNC(=O)CSc2nnnn2C)cc1OC,-2,-4,31*,-2,-2,
